In ChEMBL document CHEMBL1126750, “Nonpeptide angiotensin II receptor antagonists. Synthesis and biological activity of benzimidazolecarboxylic acids” (J Med Chem, 1993):

Tests used:
[1] = target: T1, Type-1 angiotensin II receptor (Bos taurus, UniProt P25104); test: Inhibition of specific binding of [125 I ] Angiotensin-II (0.2 nM) to bovine adrenal cortex; format: tissue-based
T1 sequence (P25104 whole entry): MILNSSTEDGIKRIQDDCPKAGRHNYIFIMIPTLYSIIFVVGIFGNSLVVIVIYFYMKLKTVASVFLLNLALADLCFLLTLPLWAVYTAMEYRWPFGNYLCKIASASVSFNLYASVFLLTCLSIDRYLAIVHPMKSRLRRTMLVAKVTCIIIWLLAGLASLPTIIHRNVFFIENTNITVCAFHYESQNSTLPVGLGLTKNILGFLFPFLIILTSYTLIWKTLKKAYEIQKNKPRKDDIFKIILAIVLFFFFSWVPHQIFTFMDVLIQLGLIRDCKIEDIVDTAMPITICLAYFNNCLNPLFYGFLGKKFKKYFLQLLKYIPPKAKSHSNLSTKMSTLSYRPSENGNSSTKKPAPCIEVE

[2] = target: T2, Angiotensin II receptor (Rattus norvegicus) (UniProt P29089+P25095+P35351); test: Percent inhibition of the Angiotensin-II (0.1ug/kg, iv) induced pressor response after 3 hours of administration (3 mg/kg po) in rats; format: functional, organism-based
Outline: (§1)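 Conscious male Sprague-Dawley rats dosed orally with test compound; pressor response to AII challenge (0.1 µg/kg iv) measured at 3 and 7 h after dosing and expressed as percent inhibition. Duplicate experiments, with n = 3 for some compounds; variation in % inhibition under 30%.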

Rattus norvegicus [3] = test: Percent inhibition of the Angiotensin-II (0.1ug/kg, iv) induced pressor response after 7 hours of administration (3 mg/kg po) in rats; format: functional; outline: as §1
[4] = target: T2, Angiotensin II receptor (Rattus norvegicus); test: Percent inhibition of the Angiotensin-II (0.1ug/kg, iv) induced pressor response after 7 hours of administration (1 mg/kg po) in rats; format: functional, organism-based; outline: as §1
[5] = target: T2, Angiotensin II receptor (Rattus norvegicus); test: Percent inhibition of the Angiotensin-II (0.1ug/kg, iv) induced pressor response after 3 hours of administration (1 mg/kg po) in rats; format: functional, organism-based; outline: as §1
[6] = target: T2, Angiotensin II receptor (Rattus norvegicus); test: (§2) Percent inhibition of the Angiotensin-II (0.1micro g/kg, iv) induced pressor response after 7 hours of administration (3 mg/kg po) in rats; format: functional, organism-based; outline: as §1
Rattus norvegicus [7] = test: Percent inhibition of the Angiotensin-II (0.1micro g/kg, iv) induced pressor response after 7 hours of administration (10 mg/kg po) in rats; format: functional; outline: as §1
Rattus norvegicus [8] = test: Percent inhibition of the Angiotensin-II (0.1ug/kg, iv) induced pressor response after 3 hours of administration (10 mg/kg po) in rats; format: functional; outline: as §1
Oryctolagus cuniculus = species on record: Oryctolagus cuniculus; test: Concentration required for inhibition of Angiotensin-II induced rabbit aorta strips contraction; format: functional
Outline: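 Isolated rabbit aortic strips contracted with AII (10 nM); test compound inhibition measured from concentration-inhibition curves, n = 6-8; IC50 is the concentration halving the AII-induced contraction.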

Rattus norvegicus [9] = test: as §2; format: functional; outline: as §1

Structure (SMILES) | IC50 [1] [nM] | inhibition [4] [%] | inhibition [5] [%] | other results
CCCOc1nc2cccc(C(=O)OCC)c2n1Cc1ccc(-c2ccccc2-c2nn[nH]n2)cc1 |  |  |  | inhibition [2]: 66%; Inhibition (Rattus norvegicus [3]): 93%
CCOc1nc2c(C(=O)O)cccc2n1Cc1ccc(-c2ccccc2-c2nn[nH]n2)cc1 |  |  |  | Inhibition (Rattus norvegicus [7]): 5%; Inhibition (Rattus norvegicus [8]): 22%; IC50 (Oryctolagus cuniculus): 131 nM
CCc1nc2cccc(C(=O)O)c2n1Cc1ccc(-c2ccccc2-c2nnn[nH]2)cc1 | 46 |  |  | 
CCC(C)c1nc2cccc(C(=O)O)c2n1Cc1ccc(-c2ccccc2-c2nnn[nH]2)cc1 (centres undefined) | 3900 |  |  | 
CCCOc1nc2cccc(C(=O)O)c2n1Cc1ccc(-c2ccccc2-c2nn[nH]n2)cc1 |  | 83 | 87 | inhibition [6]: 100%; inhibition [2]: 100%
CCCCc1nc(Cl)c(CO)n1Cc1ccc(-c2ccccc2-c2nnn[nH]2)cc1 |  | 34 | 21 | inhibition [6]: 74%; inhibition [2]: 62%
CC[S+]([O-])c1nc2cccc(C(=O)OC)c2n1Cc1ccc(-c2ccccc2-c2nn[nH]n2)cc1 (centres undefined) | > 1000 |  |  | 
COCc1nc2cccc(C(=O)O)c2n1Cc1ccc(-c2ccccc2-c2nn[nH]n2)cc1 | 250 | 33 | 47 | 
COCCc1nc2cccc(C(=O)O)c2n1Cc1ccc(-c2ccccc2-c2nn[nH]n2)cc1 | 580 | 3 | 13 | 
C=CCOc1nc2cccc(C(=O)OC)c2n1Cc1ccc(-c2ccccc2-c2nnn[nH]2)cc1 | 850 |  |  | 
COc1nc2cccc(C(=O)O)c2n1Cc1ccc(-c2ccccc2-c2nnn[nH]2)cc1 | 32 |  |  | 
CCCSc1nc2cccc(C(=O)O)c2n1Cc1ccc(-c2ccccc2-c2nn[nH]n2)cc1 |  | 100 | 100 | inhibition [6]: 76%; inhibition [2]: 88%
CCCCc1nc(Cl)c(CO)n1Cc1ccc(-c2ccccc2-c2nn[nH]n2)cc1 [LOSARTAN POTASSIUM] | 150 |  |  | 
Cc1nc2cccc(C(=O)O)c2n1Cc1ccc(-c2ccccc2-c2nn[nH]n2)cc1 |  |  |  | Inhibition (Rattus norvegicus [9]): 51%; inhibition [2]: 50%
CCCNc1nc2cccc(C(=O)O)c2n1Cc1ccc(-c2ccccc2-c2nn[nH]n2)cc1 |  | 66 | 46 | inhibition [6]: 72%; inhibition [2]: 73%
COC(=O)c1cccc2nc(OC)n(Cc3ccc(-c4ccccc4-c4nn[nH]n4)cc3)c12 |  | 89 | 94 | 
CCOCc1nc2cccc(C(=O)O)c2n1Cc1ccc(-c2ccccc2-c2nnn[nH]2)cc1 | 440 |  |  | 
CCOc1nc2ccc(C(=O)O)cc2n1Cc1ccc(-c2ccccc2-c2nn[nH]n2)cc1 | 930 |  |  | Inhibition (Rattus norvegicus [7]): 34%; Inhibition (Rattus norvegicus [8]): 50%; IC50 (Oryctolagus cuniculus): 1.9 nM
CCOc1nc2cc(C(=O)O)ccc2n1Cc1ccc(-c2ccccc2-c2nn[nH]n2)cc1 | 13000 |  |  | Inhibition (Rattus norvegicus [7]): 4%; Inhibition (Rattus norvegicus [8]): 4%; IC50 (Oryctolagus cuniculus): 191 nM
CC(C)c1nc2cccc(C(=O)O)c2n1Cc1ccc(-c2ccccc2-c2nn[nH]n2)cc1 |  |  |  | inhibition [6]: 38%; inhibition [2]: 61%
CC(C)Cc1nc2cccc(C(=O)O)c2n1Cc1ccc(-c2ccccc2-c2nnn[nH]2)cc1 | 3200 |  |  | 
Cc1nc2cccc(C(=O)O)c2n1Cc1ccc(-c2ccccc2-c2nnn[nH]2)cc1 | 190 |  |  | 
CCSc1nc2cccc(C(=O)OC)c2n1Cc1ccc(-c2ccccc2-c2nn[nH]n2)cc1 | 440 |  |  | 
COC(=O)c1cccc2nc(OC)n(Cc3ccc(-c4ccccc4-c4nnn[nH]4)cc3)c12 | 490 |  |  | 
O=C(O)c1cccc2nc(N3CCCCC3)n(Cc3ccc(-c4ccccc4-c4nnn[nH]4)cc3)c12 | > 1000 |  |  | 
CCCSc1nc2cccc(C(=O)O)c2n1Cc1ccc(-c2ccccc2-c2nnn[nH]2)cc1 | 120 |  |  | 
O=C(O)c1cccc2nc(N3CCOCC3)n(Cc3ccc(-c4ccccc4-c4nnn[nH]4)cc3)c12 | > 1000 |  |  | 

Further lines, with some results ahead:

IC50 [1] [nM] | inhibition [4] [%] | inhibition [5] [%] | Structure (SMILES) | other results
39 |  |  | CCCNc1nc2cccc(C(=O)O)c2n1Cc1ccc(-c2ccccc2-c2nnn[nH]2)cc1 | 
 | 12 | 14 | C=CCOc1nc2cccc(C(=O)OC)c2n1Cc1ccc(-c2ccccc2-c2nn[nH]n2)cc1 | 
190 | 44 | 26 | CCOc1nc2cccc(C(=O)O)c2n1Cc1ccc(-c2ccccc2C(=O)O)cc1 | inhibition [6]: 49%; inhibition [2]: 37%
 | 90 | 87 | CCSc1nc2cccc(C(=O)O)c2n1Cc1ccc(-c2ccccc2-c2nn[nH]n2)cc1 | inhibition [6]: 97%; inhibition [2]: 99%
66 |  |  | CCOc1nc2cccc(C(=O)OC)c2n1Cc1ccc(-c2ccccc2-c2nnn[nH]2)cc1 | 
170 |  |  | CNc1nc2cccc(C(=O)O)c2n1Cc1ccc(-c2ccccc2-c2nnn[nH]2)cc1 | 
190 |  |  | CCCOc1nc2cccc(C(=O)O)c2n1Cc1ccc(-c2ccccc2-c2nnn[nH]2)cc1 | 
 | 9 | 36 | COC(=O)c1cccc2nc(OCC(F)(F)F)n(Cc3ccc(-c4ccccc4-c4nn[nH]n4)cc3)c12 | 
620 | 10 | 10 | CSCCc1nc2cccc(C(=O)O)c2n1Cc1ccc(-c2ccccc2-c2nn[nH]n2)cc1 | 
> 1000 |  |  | CCN(C)c1nc2cccc(C(=O)O)c2n1Cc1ccc(-c2ccccc2-c2nnn[nH]2)cc1 | 
 | 13 | -9 | CC(C)Cc1nc2cccc(C(=O)O)c2n1Cc1ccc(-c2ccccc2-c2nn[nH]n2)cc1 | inhibition [6]: 29%; inhibition [2]: 29%
650 |  |  | CCCCNc1nc2cccc(C(=O)O)c2n1Cc1ccc(-c2ccccc2-c2nnn[nH]2)cc1 | 
150 | 44 | 85 | CSCc1nc2cccc(C(=O)O)c2n1Cc1ccc(-c2ccccc2-c2nn[nH]n2)cc1 | 
 | 0 | 6 | CCC(C)c1nc2cccc(C(=O)O)c2n1Cc1ccc(-c2ccccc2-c2nn[nH]n2)cc1 (centres undefined) | inhibition [6]: 18%; inhibition [2]: 15%
 | 81 | 100 | CSc1nc2cccc(C(=O)O)c2n1Cc1ccc(-c2ccccc2-c2nn[nH]n2)cc1 | inhibition [6]: 95%; inhibition [2]: 100%
> 1000 |  |  | COC(=O)c1cccc2nc(OCC(F)(F)F)n(Cc3ccc(-c4ccccc4-c4nnn[nH]4)cc3)c12 | 
 | 80 | 97 | COc1nc2cccc(C(=O)O)c2n1Cc1ccc(-c2ccccc2-c2nn[nH]n2)cc1 | 

IC50 [1] [nM] | inhibition [4] [%] | inhibition [5] [%] | Structure (SMILES) | other results
62 |  |  | CCNc1nc2cccc(C(=O)O)c2n1Cc1ccc(-c2ccccc2-c2nnn[nH]2)cc1 | 
170 |  |  | CCSc1nc2cccc(C(=O)O)c2n1Cc1ccc(-c2ccccc2-c2nnn[nH]2)cc1 | 
 | 29 | 63 | CCOCc1nc2cccc(C(=O)O)c2n1Cc1ccc(-c2ccccc2-c2nn[nH]n2)cc1 | 
550 |  |  | CCCCc1nc2cccc(C(=O)O)c2n1Cc1ccc(-c2ccccc2-c2nnn[nH]2)cc1 | 
 | 57 | 68 | CCSCc1nc2cccc(C(=O)O)c2n1Cc1ccc(-c2ccccc2-c2nn[nH]n2)cc1 | 
120 |  |  | CSc1nc2cccc(C(=O)O)c2n1Cc1ccc(-c2ccccc2-c2nnn[nH]2)cc1 | 
> 1000 |  |  | CCCCOc1nc2cccc(C(=O)OC)c2n1Cc1ccc(-c2ccccc2-c2nnn[nH]2)cc1 | 
 | 53 | 49 | CCCCc1nc2cccc(C(=O)O)c2n1Cc1ccc(-c2ccccc2-c2nn[nH]n2)cc1 | Inhibition (Rattus norvegicus [9]): 76%; inhibition [2]: 80%
170 | 69 | 83 | CCCc1nc2cccc(C(=O)O)c2n1Cc1ccc(-c2ccccc2-c2nn[nH]n2)cc1 | inhibition [6]: 91%; inhibition [2]: 90%
84 | 88 | 80 | O=C(O)c1cccc2nc(C3CC3)n(Cc3ccc(-c4ccccc4-c4nn[nH]n4)cc3)c12 | inhibition [6]: 96%; inhibition [2]: 92%
300 |  |  | CCSCc1nc2cccc(C(=O)O)c2n1Cc1ccc(-c2ccccc2-c2nnn[nH]2)cc1 | 
560 |  |  | CCCCCc1nc2cccc(C(=O)O)c2n1Cc1ccc(-c2ccccc2-c2nnn[nH]2)cc1 | 
580 | 7 | 28 | O=C(O)c1cccc2nc(OCC(F)(F)F)n(Cc3ccc(-c4ccccc4-c4nn[nH]n4)cc3)c12 | 
 | 90 | 100 | CCOc1nc2cccc(C(=O)OC)c2n1Cc1ccc(-c2ccccc2-c2nn[nH]n2)cc1 | inhibition [6]: 100%; inhibition [2]: 100%
82 |  |  | CC(C)c1nc2cccc(C(=O)O)c2n1Cc1ccc(-c2ccccc2-c2nnn[nH]2)cc1 | 
1000 |  |  | CCCOc1nc2cccc(C(=O)OCC)c2n1Cc1ccc(-c2ccccc2-c2nnn[nH]2)cc1 | 
